pIC50: −log10 of the molar value.
Key:
[1] = Lipophilicity, log P of the compound; format: physicochemical; conditions: octanol/water
Summary of the method: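 log P calculated from Rekker's hydrophobic fragmental constants.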

[2] = target: Phospholipase A2, major isoenzyme (Sus scrofa, UniProt P00592); assay: Inhibition of pig group IB PLA2 by fluorimetric assay
Summary of the method: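 Porcine pancreatic sPLA2, 60 ng per 1 mL, in 50 mM Tris-HCl pH 7.5, 100 mM NaCl, 1 mM EGTA, 0.1% fatty acid-free BSA, 2 µM pyrene substrate β-pyC-10-PG. Inhibitor in ethanol or DMSO added after BSA. Activity as µmol hydrolyzed/min/mg, giving 50%-inhibition concentration.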

[3] = target: T1, Phospholipase A2, membrane associated (Homo sapiens, UniProt P14555); assay: Inhibition of human group IIA PLA2 by fluorimetric assay
T1 sequence (P14555 whole entry): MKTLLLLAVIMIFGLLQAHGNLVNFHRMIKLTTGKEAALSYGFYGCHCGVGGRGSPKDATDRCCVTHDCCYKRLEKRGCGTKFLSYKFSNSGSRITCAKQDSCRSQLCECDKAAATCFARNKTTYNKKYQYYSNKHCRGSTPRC
Summary of the method: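 Fluorimetric (Radvanyi method): 1 ng synthetic hGIIA sPLA2 in 1 mL of 50 mM Tris-HCl pH 7.5, 100 mM NaCl, 1 mM EGTA, 0.1% fatty acid-free BSA, 2 µM β-pyC-10-PG. Inhibitor added in ethanol or DMSO after BSA. Reaction started with 10 mM CaCl2 (final), fluorescence rise followed 2 min.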

[4] = target: T1, Phospholipase A2, membrane associated; assay: Inhibition of human group IIA PLA2 in [3H]oleate-labeled Escherichia coli membrane by radiometric assay
Summary of the method: (§1)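 Incubation 30-60 min, time adjusted for linear hydrolysis. Stopped with 0.1 M EDTA pH 8.0/1% BSA, centrifuged 10 000g, supernatant counted. Enzyme-free controls subtracted. IC50 obtained after 10 µM screen.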

Phospholipase A2 group V = target: T2, Phospholipase A2 group V (Homo sapiens, UniProt P39877); assay: Inhibition of human group V PLA2 in [3H]oleate-labeled Escherichia coli membrane by radiometric assay; summary of the method: as §1
T2 sequence (P39877 whole entry): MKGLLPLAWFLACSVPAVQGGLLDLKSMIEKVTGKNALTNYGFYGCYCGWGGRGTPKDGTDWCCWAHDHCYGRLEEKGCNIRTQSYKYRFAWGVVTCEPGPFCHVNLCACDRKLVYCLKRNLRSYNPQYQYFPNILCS

[5] = target: T3, Group 10 secretory phospholipase A2 (Homo sapiens, UniProt O15496); assay: Inhibition of human group X PLA2 in [3H]oleate-labeled Escherichia coli membrane by radiometric assay; summary of the method: as §1
T3 sequence (O15496 whole entry): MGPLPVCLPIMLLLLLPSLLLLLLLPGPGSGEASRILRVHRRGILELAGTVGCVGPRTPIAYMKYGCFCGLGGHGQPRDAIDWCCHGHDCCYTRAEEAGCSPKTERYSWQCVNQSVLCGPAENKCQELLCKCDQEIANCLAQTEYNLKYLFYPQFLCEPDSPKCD

Phospholipase A2 = Phospholipase A2 (Homo sapiens, UniProt P04054); assay: Inhibition of human group IB PLA2 in [3H]oleate-labeled Escherichia coli membrane by radiometric assay; summary of the method: as §1
Sequence of Phospholipase A2 (P04054 whole entry): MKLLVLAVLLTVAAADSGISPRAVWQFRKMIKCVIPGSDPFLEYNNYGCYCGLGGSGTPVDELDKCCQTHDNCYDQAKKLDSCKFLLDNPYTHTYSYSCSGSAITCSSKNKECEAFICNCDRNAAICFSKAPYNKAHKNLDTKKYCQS

Sequence of Phospholipase A2, major isoenzyme (P00592 whole entry): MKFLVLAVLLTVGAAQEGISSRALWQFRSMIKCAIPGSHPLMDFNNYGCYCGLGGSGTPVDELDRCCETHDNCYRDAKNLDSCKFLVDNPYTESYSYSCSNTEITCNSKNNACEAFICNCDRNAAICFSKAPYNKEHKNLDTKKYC

Compound	logP ([1]; read-out: LogP)	pIC50 [2]	pIC50 [3]	logP [1]	pIC50 [4]	pIC50 (Phospholipase A2 group V)	pIC50 [5]	pIC50 (Phospholipase A2)
CCCCCCCCCCCCCCOc1ccc(Cc2noc(=O)[nH]2)cc1	7.08	< 4.00	5.40	–	–	–	–	–
CCCCCCCCCCCCCCO[C@@H](COc1ccc(-c2nc(=O)o[nH]2)cc1)COC(c1ccccc1)(c1ccccc1)c1ccccc1	–	< 4.30	6.48	11.8	–	–	–	–
CCCCCCCCCCCCCCOC(COCCCCCCCCCC)COc1ccc(-c2nc(=O)o[nH]2)cc1 (stereo not drawn)	–	< 4.00	6.55	11.5	6.00	6.26	6.00	5.00
Cc1c(C(=O)C(N)=O)c2c(OCC(=O)O)cccc2n1Cc1ccccc1-c1ccccc1	–	–	–	–	6.74	6.57	5.34	5.48
CCCCCCCCCCCCCCOC(COc1ccc(Cc2nc(=O)o[nH]2)cc1)COc1ccc(Cc2nc(=O)o[nH]2)cc1	7.64	4.40	5.68	–	–	–	–	–
CCCCCCCCCCCCCCOC(COc1ccc(-c2nc(=O)o[nH]2)cc1)COc1ccc(-c2nc(=O)o[nH]2)cc1	7.05	< 4.00	4.32	–	–	–	–	–
CCCCCOC(COc1ccc(Cc2noc(=O)[nH]2)cc1)COc1ccc(Cc2noc(=O)[nH]2)cc1	2.97	< 4.00	4.52	–	–	–	–	–
O=c1nc(-c2ccc(OCC(COCCCCc3ccccc3)OCCCCc3ccccc3)cc2)[nH]o1 (racemic)	6.51	< 4.00	4.12	–	–	–	–	–
CCCCCCCOCC(COc1ccc(Cc2noc(=O)[nH]2)cc1)OCCCCCCC (racemic)	7.12	< 4.00	4.94	–	–	–	–	–
CCCCCCCCCOCC(COc1ccc(Cc2noc(=O)[nH]2)cc1)OCCCCCCCCC (racemic)	–	< 4.00	5.57	9.18	–	–	–	–
CCCCCCCCCCCCCCOC(CO)COc1ccc(-c2noc(=O)[nH]2)cc1 (racemic)	6.59	< 4.00	4.25	–	–	–	–	–
CCCCCCCCCCCCCCOC(COc1ccc(-c2noc(=O)[nH]2)cc1)COC(c1ccccc1)c1ccccc1 (racemic)	–	5.25	6.55	10.1	5.30	5.70	5.28	4.74
CCCCCCCCCCCCCCOCC(COc1ccc(Cc2nc(=O)o[nH]2)cc1)Oc1ccc(Cc2nc(=O)o[nH]2)cc1 (racemic)	7.64	4.24	5.51	–	–	–	–	–
CCCCCCCCCCCCCCOC(COCc1cccc(OC)c1)COc1ccc(-c2nc(=O)o[nH]2)cc1 (racemic)	8.56	4.41	5.66	–	–	–	–	–
CCCCCCCCCCCCCCOC(COCc1ccccc1)COc1ccc(-c2noc(=O)[nH]2)cc1 (racemic)	8.48	< 4.60	4.83	–	< 4.00	< 4.00	4.85	< 4.00
CCCCCCCCCCCCCCOC(COCC)COc1ccc(-c2noc(=O)[nH]2)cc1 (racemic)	7.34	< 4.40	4.53	–	–	–	–	–
CCCCCCCCCCCCCCOC(COCCCCC)COc1ccc(-c2noc(=O)[nH]2)cc1 (racemic)	8.72	< 4.00	5.08	–	–	–	–	–
CCCCCCCCCCCCCCCCCCOC(COCc1ccc(C#N)cc1)COc1ccc(Cc2noc(=O)[nH]2)cc1 (racemic)	–	4.44	6.82	11	5.94	6.00	6.05	5.06
CCCCCCCCCCCCCCOC(COCCCCc1ccccc1)COc1ccc(-c2noc(=O)[nH]2)cc1 (racemic)	–	5.66	6.54	10	4.59	4.66	4.92	4.82
CCCCCCCCCCCCCCOC(COCc1ccc(C#N)cc1)COc1ccc(Cc2nc(=O)o[nH]2)cc1 (racemic)	8.94	5.02	5.96	–	5.12	5.76	5.30	5.12
CCCCCCCCCCCCCCOC(COc1ccc(-c2noc(=O)[nH]2)cc1)COC(c1ccccc1)(c1ccccc1)c1ccccc1 (racemic)	–	< 4.30	6.05	11.8	5.70	6.18	5.90	5.24
CCCCCCCOCC(COc1ccc(-c2noc(=O)[nH]2)cc1)OCCCCCCC (racemic)	6.3	< 4.00	4.29	–	–	–	–	–
CCCCCCCCCCCCCCOCC(COc1ccc(-c2noc(=O)[nH]2)cc1)Oc1ccc(-c2noc(=O)[nH]2)cc1 (racemic)	7.05	4.20	4.68	–	–	–	–	–

Source: ChEMBL document CHEMBL1142970, “Inhibition of secreted phospholipase A2. 4-glycerol derivatives of 4,5-dihydro-3-(4-tetradecyloxybenzyl)-1,2,4-4H-oxadiazol-5-one with broad activities” (J Med Chem, 2007)
